Published values of several laboratories.
Lines come from different studies, so protocols differ.
Target: Death-associated protein kinase 2 (DAPK2, Homo sapiens, UniProt Q9UIK4)

For `C=CC(=O)N1CCC(C(=O)NCC(=O)N2CCN(c3nc(-c4cnc(N)nc4C(F)F)nc(N4CCOCC4)n3)CC2)CC1`, the remaining binding was 95% (binding; competition with immobilised ligand; 1 µM).
The remaining binding of `O=C(NCCCN1CCOCC1)c1ccc(Nc2nccc(-c3cc4ccccc4s3)n2)cc1` is reported as 18% (binding; competition with immobilised ligand; 1 µM).
For `c1cnn2ncc(-c3ccnc(N4CCC45COC5)n3)c2c1`, the remaining binding was 70% (binding; 1 µM).
`Cc1cc(-n2nc(Cc3cc(F)cc(C(F)(F)F)c3)nc2C)ccc1C(N)=O` gave a remaining binding of 95% (cell-free assay; competition with immobilised ligand; 1 µM).
`COc1cnc(Nc2cccc(S(N)(=O)=O)c2)nc1N1CCN(c2ccccc2)C(=O)C1` gave a remaining binding of 100% (binding; competition with immobilised ligand; 1 µM).
The remaining binding of `CN(c1ccnc(CNc2nc(Nc3ccc4c(c3)CC(=O)N4)ncc2C(F)(F)F)n1)S(C)(=O)=O` is reported as 58% (cell-free assay; competition with immobilised ligand; 1 µM).
For `CCN1CCN(Cc2ccc(C(=O)Nc3ccc(C)c(Oc4ccc5c(c4)CC(=O)N5)c3)cc2C(F)(F)F)CC1`, the remaining binding was 100% (binding; competition with immobilised ligand; 1 µM).
`c1cncc(-c2cccc(Nc3nccc(NC4CCCCC4)n3)c2)c1` gave a remaining binding of 84% (binding; competition with immobilised ligand; 10 µM).
`N#CC1(c2ccccn2)CCN(Cc2cc(C(=O)N3CCCC3)c(=O)n3ccccc23)CC1` has a remaining binding of 94% (cell-free assay; competition with immobilised ligand; 1 µM).
`CC1CCCN1c1nccc(-c2cnn3ncccc23)n1` (stereo not shown) has a remaining binding of 86% (binding; 1 µM).
The remaining binding of `COc1cccc(CNC(=O)c2nc3scc(COCc4ccc(C(=O)O)cc4)c3c(=O)[nH]2)c1` is reported as 83.1% (cell-free assay; competition with immobilised ligand; 1 µM).
For `O=C(NCCCN1CCOCC1)c1ccc(Nc2ncc(Cl)c(-c3ccc(Cl)s3)n2)cc1`, the remaining binding was 38% (binding; competition with immobilised ligand; 1 µM).
`C[C@@H](c1ccc(-n2cnc3c(N)ncnc32)cc1)N1CCc2nn(C)c(Cc3ccccc3)c2C1=O` has a remaining binding of 100% (binding; competition with immobilised ligand; 0.1 µM).
With `Cc1noc([C@H]2C[C@@H](c3ccc(C(F)(F)F)cc3)CN(C(=O)N3CCS(=O)(=O)C3)C2)n1` the remaining binding was 100% (cell-free assay; competition with immobilised ligand; 1 µM).
`CN(CCCC(F)(F)F)c1nccc(-c2cnn3ncccc23)n1` gave a remaining binding of 97% (binding; 1 µM).
With `O=C(NCC1CCOCC1)c1n[nH]cc1NC(=O)c1c(F)cccc1F` the remaining binding was 95% (binding; competition with immobilised ligand; 1 µM).
With `C[C@@H]1CCN(c2nccc(-c3cnn4ncccc34)n2)C1` the remaining binding was 85% (binding; 1 µM).
For `O=C(c1ccc(Nc2ncc(Cl)c(-c3cc4ccccc4s3)n2)cc1)N1CCC(N2CCCC2)CC1`, the remaining binding was 20% (binding; competition with immobilised ligand; 1 µM).
With `CC(=O)C1=C(C)N(c2cccc(C(F)(F)F)c2)C(=O)N[C@@H]1c1ccc(C#N)nc1` the remaining binding was 79.2% (cell-free assay; competition with immobilised ligand; 1 µM).
`CN(C)c1nccc(-c2cnc3ncccn23)n1` has a remaining binding of 89% (binding; 1 µM).
With `CS(=O)(=O)N1CCCC(NC(=O)[C@H](CCC2CCCCC2)NC(=O)c2ccc(CNc3ncnc4c3nnn4-c3ccccc3)cc2)C1` (stereo partly shown) the remaining binding was 90% (cell-free assay; competition with immobilised ligand; 0.1 µM).
With `Cc1cnn2ncc(-c3ccnc(N(C)C)n3)c2c1` the remaining binding was 87% (binding; 1 µM).
